Screens deposited in PubChem BioAssay by several laboratories.
HSF1 activator: increases HSF-1 driven luciferase reporter signal; hit rate 1.7% among 300,000; AID 504408; NIH3T3-HGL HSF-1 luciferase reporter, MG132, 8 h; 100% = twice DMSO control signal; activation, % at 9 µM;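 active means mean replicate activation of at least 50% with a set share of replicates each reaching 50%; inconclusive means only one of those two conditions met; inactive means mean below 50% and too few replicates reaching it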
GPR7 antagonist: blocks human GPR7 receptor signaling. P48145. GPR7-expressing cells, fluorescence antagonist assay. inhibition, % at 4.4 µM. hit rate 1.1% among 290,000. AID 1861; in the data active means inhibition above about 16%, passing the limit was not always enough;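 further: cells stimulated with the agonist NPW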
Target sequence (P48145 whole entry, looked up): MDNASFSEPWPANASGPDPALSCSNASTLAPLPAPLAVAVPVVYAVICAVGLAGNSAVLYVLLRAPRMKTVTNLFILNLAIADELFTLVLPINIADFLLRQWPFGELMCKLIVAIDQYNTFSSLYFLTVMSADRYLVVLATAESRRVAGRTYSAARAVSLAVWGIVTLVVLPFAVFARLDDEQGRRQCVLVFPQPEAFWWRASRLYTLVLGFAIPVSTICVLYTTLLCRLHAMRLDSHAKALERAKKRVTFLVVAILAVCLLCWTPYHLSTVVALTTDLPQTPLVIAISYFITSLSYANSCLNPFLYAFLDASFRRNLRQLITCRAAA
697 NFkB inh: lowers PMA/ionomycin-induced NF-kB signal in 697 B cells. 697 B-cell NF-kB luciferase reporter, 16 h. inhibition, % at 4 µM. hit rate 0.33% among 330,000. AID 435022; in the data active means inhibition above about 35%
T cruzi repl: blocks replication of Trypanosoma cruzi | T. cruzi beta-gal in NIH3T3, luminescence, 90 h | inhibition, % (test concentration not listed) | hit rate 1.4% among 300,000 | AID 1885;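 active means mean inhibition across valid replicates above about 55%, limit read from the data; inconclusive means mean below that limit but half or more replicates reach it; inactive means mean below it, under half of replicates reach it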;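 further: signal also drops with host cell toxicity which is not excluded here; higher percent means less beta-gal luminescence so fewer parasites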
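compound dosing = single 50 nL compound addition per well in DMSO | material = NIH/3T3 host cells with β-galactosidase reporter T. cruzi | input = 5,000 host fibroblasts per well | timing = ≥90 h infection period, 3 h prior cell attachment | read-out basis = percent inhibition of parasite-derived β-gal signal | detection = GalScreen β-gal luminescence, detergent lysis, 60 min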
HSF1 inhib: HSF1 inhibition | NIH3T3-HGL HSE-luciferase, MG132-induced, luminescence 8 h; hits give low values | activity change, negative = inhibition, % at 7.5 µM (by protocol) | hit rate 0.77% among 300,000 | AID 2098;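 active means more than half of replicate wells show activity change below -50%, luminescence cut by over half; inconclusive means some wells, but at most half, below -50%; inactive means no replicate well below -50%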;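 further: luciferase reports HSF-1 transcriptional activity via heat shock element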
Jurkat NFkB inh: lowers PMA/ionomycin-induced NF-kB signal in Jurkat cells; hit rate 0.53% among 330,000; inhibition, % at 4 µM; AID 435003; PMA/ionomycin-induced NF-kB luciferase reporter, luminescence; in the data active means inhibition above about 50%
Each line names hits and unclear results; the compound was inactive in the other large screens. Most compounds without a hit are left out; they make up all but 4.8% or so of the library.

CC(=O)N1CCC(O)(c2cccc(C(F)(F)F)c2)CC1	none
O=C(Nc1ccccc1Cl)NC1(C(=O)NCc2cccnc2)CCCCC1	none
CSc1cccc(NC(=O)c2cccc3cccnc23)c1	HSF1 activator 54
O=C(CNC(=O)c1n[nH]c2ccccc12)Nc1ccc(F)c(F)c1F	none (no result: HSF1 activator, GPR7 antagonist, T cruzi repl, HSF1 inhib)
CN1Cc2c(N3CCOCC3)nc3sc(C(=O)c4ccc(Br)cc4)c(N)c3c2CC1(C)C	GPR7 antagonist 43.5
COc1ccc2nc(NC(=O)c3ccccc3[N+](=O)[O-])sc2c1	none
CC1Oc2ccccc2N(CC(=O)Nc2ccc(F)cc2)C1=O (stereo not given)	none
CCOc1ccc(NC(=O)C(=S)NC2CCCCC2)cc1	none
Cc1cccc(N2CCN(C(=S)Nc3ccc4nc(N5CCN(C)CC5)cc(C)c4c3)CC2)c1C	T cruzi repl 65 (no result: 697 NFkB inh, Jurkat NFkB inh)
S=C(Nc1ccccn1)NC1CCCCC1	none
S=C(NCc1ccccn1)Nc1ccccc1Cl	HSF1 activator 63.2
CC(C)c1ccc(/C=C2\C(=O)N(CCN3CCOCC3)C(=S)N2C)cc1	HSF1 activator 66
CCOC(=O)c1[nH]c(C)c(C(=O)NCCC2=CCCCC2)c1C	HSF1 activator 61
O=C(Nc1ccccc1)Nc1nc(-c2ccccc2)cs1	none
CCN1C(=O)/C(=C/c2nc3ccccc3c(=O)n2-c2ccc(C)cc2)c2ccccc21	T cruzi repl 74
CCOc1ccc2nc(NC(=O)C(NS(=O)(=O)c3cccs3)C(C)C)sc2c1 (stereo not given)	none
CCN(CC)CCOc1cccc(C(C)C)c1	none
CCn1c(=O)c2c3c(sc2n2cnnc12)CCC3	HSF1 inhib -58.3
Cc1cc(S(=O)(=O)N2CCCCC2)c(C)s1	none
FC(F)(F)Oc1ccc(Nc2nc3ccccc3o2)cc1	HSF1 activator 78
COc1ccc(NC(=O)c2cccc(OS(=O)(=O)N(C)C)c2)cc1	HSF1 activator 54
O=C(Nc1ccc2ccccc2c1)c1cc(F)c(F)cc1Cl	HSF1 activator 59
COc1cc(Br)cc(/C=C/c2ccc3cccc(O)c3n2)c1OC	none
CC(C)Cc1ccc(CN2CCCC(NC(=O)c3cccc(-n4cnnc4)c3)C2)cc1 (stereo not given)	none
COc1ccc(-c2cc(C3CCN(Cc4ccc([N+](=O)[O-])cc4)CC3)[nH]n2)cc1	T cruzi repl 85 (no result: HSF1 activator, HSF1 inhib)
CC(=O)Nc1ccc(/C=N/Nc2nc3ccccc3s2)cc1	HSF1 activator 68 (no result: 697 NFkB inh, Jurkat NFkB inh)
CCCCN(C)CCNC(=O)c1ccc(Cn2c(=S)[nH]c3ccc(Br)cc3c2=O)cc1	T cruzi repl 77
C(=C(c1ccccc1)c1ccccc1)c1ccccn1	none (no result: GPR7 antagonist)
O=C(NNC(=O)c1cc(-c2ccc(Cl)c(Cl)c2)nc2ccccc12)Nc1ccccc1	HSF1 activator 56
CC1(C)Cc2ccccc2C(NN=C2CCCC2)=N1	none
Nc1c(C(=O)Nc2ccc(Cl)c(C(=O)O)c2)sc2nc3c(cc12)CCCC3	none
NS(=O)(=O)c1cccc(NC(=O)CC23CC4CC(C2)CC(CC(=O)Nc2cccc(S(N)(=O)=O)c2)(C4)C3)c1	none
Cc1ccc2nc(-c3ccc(SCC(=O)O)nc3)[nH]c2c1	none
CCOc1cc(N2CCOCC2)c(OCC)cc1NC(=O)c1cccc(N(C)C)c1	HSF1 inhib -51.3
O=c1[nH]c2cc(NCCO)c([N+](=O)[O-])cc2[nH]1	none
CC(C)(C)c1ccccc1NC(=O)Cn1c(=O)cnc2ccccc21	none
CCCCCOC(=O)C1=C(C)NC(=O)NC1c1ccc([N+](=O)[O-])cc1 (stereo not given)	HSF1 activator 62.9
O=C(NC1=NCCS1)c1cc(Cl)ccc1Cl	none
NS(=O)(=O)c1ccc(O)c(NC(=O)c2ccc([N+](=O)[O-])o2)c1	none
CCOc1ccc(C(=O)N2CCN(S(=O)(=O)c3cccs3)CC2)c(OCC)c1	HSF1 activator 54
CCCCn1c(N)c(N(CC(C)C)C(=O)CSc2n[nH]c(-c3ccc(C)cc3)n2)c(=O)[nH]c1=O	none (no result: GPR7 antagonist)
Cc1cc(C)c2sc(N(CCCN(C)C)C(=O)CN3C(=O)c4ccccc4C3=O)nc2c1	none
Cc1cc(C)c(OCC(=O)OC(C)C(=O)NC2CC2)c(C)c1 (stereo not given)	none
CCCNC(=O)c1ccc(CN2CCc3ccccc3C2)cc1	none
COc1ccc(Nc2ncnc3sccc23)c(OC)c1	none
CCc1nc(SCC(=O)c2ccc(Cl)s2)c2oc3ccccc3c2n1	HSF1 activator 84
CCc1ccc2nc(NC(=O)CN3C(=O)NC4(CCCC4)C3=O)sc2c1	none (no result: HSF1 activator, GPR7 antagonist, T cruzi repl, HSF1 inhib)
O=c1c(-c2cnn(-c3ccccc3)c2)coc2cc(O)ccc12	HSF1 activator 94
COC(=O)c1ccc2c(=O)n(CC3CCCO3)c(SCC(=O)Nc3ccccc3OC)nc2c1 (stereo not given)	HSF1 activator 55.1
CC1(C)CC(=O)C(C=Nc2cccnc2)=C(O)C1	HSF1 activator 132.6
Fc1ccc(COc2ccc(C(=S)N3CCCC3)cc2)cc1	none
COc1ccc(S(=O)(=O)NNc2nc(C)cc(C)n2)cc1[N+](=O)[O-]	none
COc1c(S(=O)(=O)N2CCN(C(=O)c3ccco3)CC2)ccc(Cl)c1Cl	none
O=S(=O)(Cc1cc(-c2ccccc2)no1)c1ccccc1	none
Cc1cc(C(=O)COC(=O)C2=COCCO2)c(C)n1-c1ccc2c(c1)OCO2	none
CCN1C(=O)c2cccc3c(S(=O)(=O)Nc4ccc(OC)cc4OC)ccc1c23	none
Nc1cc[n+](CC(=O)Nc2ccccc2)cc1	HSF1 activator 56.5
Cc1ccc2c(COC(=O)c3ccccc3Cl)cc(=O)oc2c1	HSF1 activator 101
CC1(C)CC(=O)C2=C(C1)c1c(ccc3ccccc13)NC2c1cc([N+](=O)[O-])cc([N+](=O)[O-])c1O (stereo not given)	none
CC(=O)Nc1cccc(NC(=O)C2CC(=O)N(CCc3ccc(F)cc3)C2)c1 (stereo not given)	none
CCN(CC)S(=O)(=O)c1ccc(N=Nc2cc(C)cc(Br)c2O)cc1	none (no result: GPR7 antagonist)
Cc1ccc2nc(-c3ccc(SCC(=O)N4CCc5ccccc54)nc3)[nH]c2c1	HSF1 activator 102
Cc1cc(C)n(CC(=O)N/N=C/c2cccs2)n1	none
Cc1ccc2c(COC(=O)c3ccccc3Br)cc(=O)oc2c1	HSF1 activator 88
O=C(Nc1ccc(-c2cccc(F)c2)cc1)C1CCCN(Cc2ccccn2)C1 (stereo not given)	none
